The values that follow come from article PMC6460380 (Heliyon, 2019).

Where a name gives a salt, the structure may show the parent alone.

The subject of test [1] is GST enzyme isolated from blueberry fruits (Vaccinium arctostaphylos L.). Nature of the test: In vitro inhibition of purified blueberry fruit GST by pesticides. To be noted: for Ki: Lineweaver-Burk graphs, 1/V versus 1/[GSH]; for Ki / Inhibition type: GSH as substrate; for Inhibition type: from Lineweaver-Burk graphs; for IC50: from activity (%) - pesticide concentration graphs, minimum five concentrations. Format: biochemical. The method in brief:
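GST purified from ripe berries (stored at -20 °C). The 1 mL assay used 0.1 M K-phosphate pH 7.0, CDNB (25 mM stock in ethanol) and GSH (20 mM stock). It was started with enzyme and absorbance was read for 3 min. Pesticides were tested at ≥5 concentrations against a no-pesticide control set as 100%. Ki and inhibition type came from 1/V versus 1/[GSH] plots.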

Test [2] has the same test system. Nature of the test: Kinetic studies of purified blueberry fruit GST with substrates CDNB and GSH. Format: biochemical. To be noted: CDNB 0.05-1.6 mM at fixed GSH 20 mM; GSH 0.05-1.6 mM at fixed CDNB 25 mM. The method in brief: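 The enzyme was blueberry GST purified by Sephadex G-100 gel filtration then GSH-agarose affinity chromatography with GSH gradient elution. Reactions were 1 mL in 0.1 M K-phosphate buffer pH 7.0, with one substrate varied and the other held fixed. The reaction was started by rapid enzyme addition and absorbance was followed spectrophotometrically for 3 min.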

As to `O=C(O)COc1ccc(Cl)cc1Cl` [2,4 Dichlorophenoxy acetic acid], in test [1], the Ki came to 188 ± 85 µM, the Inhibition type result is “competitive”, inhibition was half-maximal at 460 µM (IC50) and the “Inhibition of GST enzyme activity in vitro (in words)” value (from here on “Inhibition of GST enzyme activity”) is “inhibited”.
Regarding `COP(=O)(OC)OC=C(Cl)Cl` [Dichlorvos, 2,2-dichlorovinyl dimethyl phosphate], in test [1], the affinity, expressed as Ki, was 17.5 ± 5 µM; the 50% inhibitory concentration (IC50) stood at 24 µM; the “Inhibition of GST enzyme activity” value is given as “inhibited”.
Regarding g-glu-cys-gly [GSH], in test [2], the Vmax was 0.048 EU/ml.
For `O=[N+]([O-])NC1=NCCN1Cc1ccc(Cl)nc1` [Imidacloprid, N-{1 - [(6-Chloro-3-pyridyl)methyl] -4,5-dihydroimidazol-2-yl} nitramide], in test [1], the Ki is 630 ± 283 µM, inhibition was half-maximal at 490 µM (IC50) and the “Inhibition of GST enzyme activity” value was “inhibited”.
With “(R) -2- [4- (6-chloro-1,3-benzoxazol-2-yloxy) phenoxy] propionic acid [Fenoxaprop-p-ethyl]”, in test [1], the Ki is 133 µM, the Inhibition type result is “competitive”, half-maximal inhibition (IC50) was put at 230 µM and the “Inhibition of GST enzyme activity” value is “inhibited”.
As for `CC1(C)C(C=C(Cl)Cl)C1C(=O)OC(C#N)c1cccc(Oc2ccccc2)c1` (centres unmarked) [Cypermethrin, [Cyano-(3-phenoxyphenyl)methyl] 3-(2,2-dichloroethenyl) -2,2-dimethylcyclopropane-1-carboxylate], in test [1], the affinity corresponds to a Ki of 310 ± 88 µM, the half-maximal inhibitory concentration (IC50) came out at 320 µM and the “Inhibition of GST enzyme activity” value was “inhibited”.
On to `O=C(O)CNCP(=O)(O)O` [Glifosat- izopropilamine salt, glyphosate isopropylamine salt], for which, in test [1], the affinity, expressed as Ki, was 266 ± 100 µM; the Inhibition type entry was “competitive”; the midpoint of inhibition, the IC50, lay at 160 µM; the “Inhibition of GST enzyme activity” value is recorded as “inhibited”.
For `CC(=NC#N)N(C)Cc1ccc(Cl)nc1` [Acetamiprid, N - [(6-chloro-3-pyridyl)methyl] -N′-cyano-N-methyl-acetamidine], in that order: 1560 ± 733 µM, “competitive”, 4100 µM and “inhibited”.

Usually Ki stands for the equilibrium dissociation constant of an inhibitor or competing ligand from its target. The low end stands for higher affinity, the high end for lower affinity. Usually IC50 stands for the point on the concentration scale where inhibition reaches its midpoint.
